Data as given in ChEMBL document CHEMBL1145864, “Synthesis and structure-activity relationship of a new series of COX-2 selective inhibitors: 1,5-diarylimidazoles” (J Med Chem, 2003).
pIC50: −log10 of the molar value.

Tests used:
[1] = target: Prostaglandin G/H synthase 1 (Homo sapiens, UniProt P23219); type: cell-based, U-937
[2] = target: T1, Prostaglandin G/H synthase 2 (Homo sapiens) (UniProt P35354); conditions: Blood; at 10 µM
T1 sequence (whole entry): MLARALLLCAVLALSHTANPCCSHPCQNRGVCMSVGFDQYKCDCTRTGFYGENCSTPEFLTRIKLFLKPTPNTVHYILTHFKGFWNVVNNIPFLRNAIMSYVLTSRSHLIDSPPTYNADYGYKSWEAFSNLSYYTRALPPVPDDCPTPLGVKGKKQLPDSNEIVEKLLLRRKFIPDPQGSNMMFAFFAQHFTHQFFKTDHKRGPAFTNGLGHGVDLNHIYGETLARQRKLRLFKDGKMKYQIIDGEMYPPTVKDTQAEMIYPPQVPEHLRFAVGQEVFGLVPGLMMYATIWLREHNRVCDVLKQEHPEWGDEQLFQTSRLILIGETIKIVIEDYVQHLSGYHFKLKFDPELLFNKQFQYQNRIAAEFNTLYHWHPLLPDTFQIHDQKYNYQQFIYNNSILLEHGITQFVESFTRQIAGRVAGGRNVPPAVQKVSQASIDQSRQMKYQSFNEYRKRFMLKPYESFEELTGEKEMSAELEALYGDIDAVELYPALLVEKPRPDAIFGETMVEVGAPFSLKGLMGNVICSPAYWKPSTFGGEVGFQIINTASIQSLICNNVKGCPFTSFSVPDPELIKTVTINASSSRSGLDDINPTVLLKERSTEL

[3] = tested on: Rattus norvegicus; experiment: In vivo anti-inflammatory activity determined by rat carrageenan paw edema method at 10 mg/kg perorally; type: functional; conditions: route oral
[4] = target: T1, Prostaglandin G/H synthase 2 (Homo sapiens); conditions: Blood; at 1 µM
[5] = tested on: Rattus norvegicus; experiment: In vivo anti-inflammatory activity by air pouch model at 1 mg/kg perorally in rat.; type: functional; conditions: route oral
Method in brief: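 Rat air pouch: sterile air (20 mL) was injected subcutaneously, with 10 mL refills every 2 days. On day 7, 2 mL of 1% lambda-carrageenan in saline was injected into the pouch. Compound was given orally (suspension in 1% CMC/Tween-80, 10 mL/kg) 0.5 h before carrageenan. At 6 h, exudate was collected and centrifuged, and supernatant PGE2 was measured by ELISA.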

Prostaglandin G/H synthase 1, sequence (P23219 whole entry): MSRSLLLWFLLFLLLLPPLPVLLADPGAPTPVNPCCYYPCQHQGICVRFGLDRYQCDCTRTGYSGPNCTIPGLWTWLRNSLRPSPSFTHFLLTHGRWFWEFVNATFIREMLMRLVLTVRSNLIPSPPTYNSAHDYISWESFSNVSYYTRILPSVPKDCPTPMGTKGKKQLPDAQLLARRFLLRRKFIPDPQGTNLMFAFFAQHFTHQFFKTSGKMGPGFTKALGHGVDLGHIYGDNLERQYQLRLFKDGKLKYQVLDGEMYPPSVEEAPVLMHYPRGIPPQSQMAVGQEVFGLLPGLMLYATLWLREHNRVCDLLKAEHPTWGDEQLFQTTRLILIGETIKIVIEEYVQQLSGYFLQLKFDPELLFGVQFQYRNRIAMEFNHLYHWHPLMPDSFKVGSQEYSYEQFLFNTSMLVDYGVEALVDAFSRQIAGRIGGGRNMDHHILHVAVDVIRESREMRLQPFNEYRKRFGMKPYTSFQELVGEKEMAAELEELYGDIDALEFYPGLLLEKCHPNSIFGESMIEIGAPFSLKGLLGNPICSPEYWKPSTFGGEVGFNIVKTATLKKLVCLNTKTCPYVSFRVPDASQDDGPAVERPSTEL

| pIC50 [1] | inhibition [2] [%] | inhibition [4] [%] | SMILES | inhibition in vivo at 10 mg/kg [3] [%] | inhibition in vivo at 1 mg/kg [5] [%] |
| --- | --- | --- | --- | --- | --- |
| < 5.00 |  |  | CC(=O)Nc1ccc(-c2c(Cl)ncn2-c2ccc(S(C)(=O)=O)cc2)cc1 |  |  |
| < 5.00 | 0 |  | CS(=O)(=O)c1ccc(-n2c(Cl)nc(Cl)c2-c2ccc(F)cc2)cc1 |  |  |
| < 5.00 | 100 | 100 | CCOc1ccc(-c2c(Cl)ncn2-c2ccc(S(C)(=O)=O)cc2)cc1 | 16.3 |  |
| < 5.00 | 59.9 |  | CC1Cc2cc(-c3c(Cl)ncn3-c3ccc(S(C)(=O)=O)cc3)ccc2O1 (stereo not given) |  |  |
| < 5.00 | 97.6 | 19.6 | NS(=O)(=O)c1ccc(-n2cnc(Cl)c2-c2ccc(Cl)nc2)cc1 | 18.1 |  |
| < 5.00 | 100 | 70 | CC(C)c1ccc(-c2c(Cl)ncn2-c2ccc(S(C)(=O)=O)cc2)cc1 | 17 |  |
| 6.96 | 100 | 100 | COc1ccc(-c2c(Cl)ncn2-c2ccc(S(C)(=O)=O)cc2)c(F)c1 | 33 |  |
| < 5.00 | 68 |  | Cc1ncc(-c2ccc(S(C)(=O)=O)cc2)n1-c1ccc(F)cc1 | 21.7 |  |
| < 5.00 | 63.4 |  | CS(=O)(=O)c1ccc(-c2cncn2-c2ccc(F)cc2)cc1 |  |  |
| < 5.00 | 3.4 |  | C=CCc1ncn(-c2ccc(S(C)(=O)=O)cc2)c1-c1ccc(F)cc1 |  |  |
| < 5.00 | 27.5 |  | Cc1nc(Cl)c(-c2ccc(F)cc2)n1-c1ccc(S(C)(=O)=O)cc1 |  |  |
| < 5.00 |  |  | CC(C)Oc1ccc(-c2c(Cl)ncn2-c2ccc(S(C)(=O)=O)cc2)cc1 |  |  |
| < 5.00 | 100 | 85.2 | CS(=O)(=O)c1ccc(-n2cnc(Br)c2-c2ccc(F)cc2)cc1 |  | 91.4 |
| 4.00 | 100 | 66.2 | CS(=O)(=O)c1ccc(-n2cnc(Cl)c2-c2ccccc2F)cc1 | 21.5 |  |
| 5.89 | 100 | 100 | COc1ccc(-c2c(Cl)ncn2-c2ccc(S(C)(=O)=O)cc2)cc1 | 33.4 |  |
| < 5.00 | 100 | 100 | COc1ccc(-c2c(Cl)ncn2-c2ccc(S(C)(=O)=O)cc2)cc1C | 21.4 | 75.6 |
| < 5.00 | 99.8 | 37.3 | COc1c(Cl)cc(-c2c(Cl)ncn2-c2ccc(S(C)(=O)=O)cc2)cc1Cl | 16.5 |  |
| < 5.00 | 100 | 51.9 | CS(=O)(=O)c1ccc(-n2cnc(Cl)c2-c2cccc(F)c2)cc1 | 22.8 |  |
| < 5.00 | 0 |  | CCOc1cc(OCC)cc(-c2c(Cl)ncn2-c2ccc(S(C)(=O)=O)cc2)c1 |  |  |
| < 5.00 | 100 | 74.9 | CS(=O)(=O)c1ccc(-n2cnc(Cl)c2-c2cccnc2)cc1 | 19 |  |

| pIC50 [1] | inhibition [2] [%] | inhibition [4] [%] | SMILES | inhibition in vivo at 10 mg/kg [3] [%] | inhibition in vivo at 1 mg/kg [5] [%] |
| --- | --- | --- | --- | --- | --- |
| 4.62 | 100 | 79.6 | CS(=O)(=O)c1ccc(-n2cnc(Cl)c2-c2ccc(F)cc2F)cc1 | 8.6 |  |
| < 5.00 | 51.6 |  | CS(=O)(=O)c1ccc(-c2c(Cl)nc(Cl)n2-c2ccc(F)cc2)cc1 |  |  |
| < 6.00 |  |  | CS(=O)(=O)c1ccc(-n2cnc(Cl)c2-c2cc3ccccc3o2)cc1 |  |  |
| < 5.00 | 100 | 85.6 | CS(=O)(=O)c1ccc(-c2cnc(Cl)n2-c2ccc(F)cc2)cc1 | 20.4 | 55.2 |
| 5.40 | 100 |  | Cc1cc(-c2c(Cl)ncn2-c2ccc(S(C)(=O)=O)cc2)ccc1Cl |  |  |
| < 5.00 |  |  | CS(=O)(=O)c1ccc(-n2c(-c3ccc(F)cc3)cnc2Cl)cc1 |  |  |
| < 5.00 | 71.6 |  | CS(=O)(=O)c1ccc(-n2cnc(Cl)c2-c2ccc(N)cc2)cc1 | 15.3 |  |
| < 5.00 |  | 0 | CCCOc1ccc(-c2c(Cl)ncn2-c2ccc(S(C)(=O)=O)cc2)cc1 |  |  |
| < 5.00 | 86.5 | 34.5 | Cc1ncn(-c2ccc(S(C)(=O)=O)cc2)c1-c1ccc(F)cc1 |  | 45 |
| < 5.00 | 2.4 |  | CS(=O)(=O)c1ccc(-n2c(CO)nc(Cl)c2-c2ccc(F)cc2)cc1 |  |  |
| < 5.00 | 100 | 77.1 | COc1cc(-c2c(Cl)ncn2-c2ccc(S(C)(=O)=O)cc2)ccc1C | 9.2 |  |
| < 5.00 | 16.8 |  | CS(=O)(=O)c1ccc(-c2cnc(CF)n2-c2ccc(F)cc2)cc1 |  |  |
| 4.81 | 99.9 | 26.8 | CCOc1ccc(-c2c(Cl)ncn2-c2ccc(S(N)(=O)=O)cc2)cc1Cl | 18.5 |  |
| < 5.00 | 27.4 |  | CS(=O)(=O)c1ccc(-n2c(-c3ccc(F)cc3)cnc2CO)cc1 |  |  |
| 4.12 | 100 | 57 | CCOc1ccc(-c2c(Cl)ncn2-c2ccc(S(N)(=O)=O)cc2)cc1F | 30.3 |  |
| < 5.00 | 95 |  | CS(=O)(=O)c1ccc(-c2cnc(C(=O)c3ccccc3)n2-c2ccc(F)cc2)cc1 |  |  |
| < 5.00 | 0 |  | CS(=O)(=O)c1ccc(-n2c(-c3ccc(F)cc3)cnc2C(=O)c2ccccc2)cc1 |  |  |
| < 5.00 | 15.3 |  | CS(=O)(=O)c1ccc(-c2c(Cl)ncn2-c2ccc(F)cc2)cc1 |  |  |
| < 5.00 | 100 | 88.4 | CS(=O)(=O)c1ccc(-n2cnc(Cl)c2-c2ccc(Cl)cc2)cc1 | 9.1 |  |
| < 6.00 |  |  | CS(=O)(=O)c1ccc(-n2cnc(Cl)c2-c2cc(Br)co2)cc1 |  |  |

| pIC50 [1] | inhibition [2] [%] | inhibition [4] [%] | SMILES | inhibition in vivo at 10 mg/kg [3] [%] | inhibition in vivo at 1 mg/kg [5] [%] |
| --- | --- | --- | --- | --- | --- |
| < 5.00 | 95.2 | 96.5 | CCOc1ccc(-c2c(Cl)ncn2-c2ccc(S(C)(=O)=O)cc2)cc1F | 14.1 |  |
| 5.92 | 99.9 |  | COc1ccc(-c2c(Cl)ncn2-c2ccc(S(N)(=O)=O)cc2)cc1Cl | 24 |  |
| < 5.00 |  |  | CS(=O)(=O)c1ccc(-n2cnc(Cl)c2-c2ccc(OC(F)(F)F)cc2)cc1 |  |  |
| < 5.00 | 100 | 47.7 | CCOc1ccc(-c2c(Cl)ncn2-c2ccc(S(C)(=O)=O)cc2)cc1Cl | 2 |  |
| < 5.00 | 91.9 | 60 | CCCc1ccc(-c2c(Cl)ncn2-c2ccc(S(C)(=O)=O)cc2)cc1 | 0 |  |
| < 5.00 |  |  | CCS(=O)(=O)c1ccc(-c2c(Cl)ncn2-c2ccc(S(C)(=O)=O)cc2)cc1 |  |  |
| < 5.00 | 64.4 |  | CCCCCc1ncn(-c2ccc(S(C)(=O)=O)cc2)c1-c1ccc(F)cc1 |  |  |
| 6.96 | 65.5 | 69.9 | CS(=O)(=O)c1ccc(-n2cnc(Cl)c2-c2ccc3c(c2)CCO3)cc1 | 29 |  |
| < 5.00 | 36 |  | CS(=O)(=O)c1ccc(-c2c(Br)ncn2-c2ccc(F)cc2)cc1 |  |  |
| < 5.00 | 61.6 |  | CS(=O)(=O)c1ccc(-n2cnc(Cl)c2-c2cc(F)cc(F)c2)cc1 |  |  |
| < 5.00 | 60.5 |  | CS(=O)(=O)c1ccc(-n2cnc(Cc3ccccc3)c2-c2ccc(F)cc2)cc1 |  |  |
| < 5.00 | 70.9 |  | CS(=O)(=O)c1ccc(-c2cnc(C=O)n2-c2ccc(F)cc2)cc1 | 27.5 |  |
| < 5.00 | 3.8 |  | CCc1ncn(-c2ccc(S(C)(=O)=O)cc2)c1-c1ccc(F)cc1 |  |  |
| < 5.00 | 39.1 |  | COC(=O)c1ncc(-c2ccc(S(C)(=O)=O)cc2)n1-c1ccc(F)cc1 |  |  |
| < 5.00 | 97.3 | 76.7 | CCSc1ccc(-c2c(Cl)ncn2-c2ccc(S(C)(=O)=O)cc2)cc1 | 12.3 |  |
| < 5.00 | 8.1 |  | CS(=O)(=O)c1ccc(-c2cnc(CO)n2-c2ccc(F)cc2)cc1 |  |  |
| < 5.00 | 42.6 |  | Cc1nc(Cl)n(-c2ccc(F)cc2)c1-c1ccc(S(C)(=O)=O)cc1 |  |  |
| < 5.00 | 56.9 |  | CS(=O)(=O)c1ccc(-n2cncc2-c2ccc(F)cc2)cc1 |  |  |
| 6.05 | 88.5 | 49 | CSc1ccc(-c2c(Cl)ncn2-c2ccc(S(C)(=O)=O)cc2)cc1 | 21.7 |  |
